Laboratory results as given in PMC11100303 (RSC Advances, 2024).

How the values were obtained:
[1] = pH of compound dissolved in water; assay type: physicochemical; conditions: mean ± S.D., n = 3
[2] = Thermogravimetric analysis; assay type: physicochemical; conditions: TGA, 30 to 350 °C at 10 °C min^−1, nitrogen
Summary of the method: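 Samples of 2–5 mg weighed into platinum pans and heated from 30 to 350 °C at 10 °C min−1 under nitrogen purge at 25 mL min−1. T5% taken as the temperature at 5% loss of total sample mass.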

[3] = system: Human endocervical epithelial cell line (A2EN); experiment: MTT assay for cervical cell proliferation / viability; assay type: cell-based; conditions: 24 h treatment, even at high concentrations of 50 mM
[4] = system: Human endocervical epithelial cell line (A2EN); experiment: Crystal violet staining for cervical cell morphology; assay type: cell-based; conditions: 24 h treatment, even at 100 mM

O=C(O)C(O)Cc1ccccc1 [D-PLA, 2-hydroxy-3-phenylpropanoic acid]
pH [1]: 2.9 ± 1.2

C[N+](C)(C)CCO.O=C([O-])[C@H](O)Cc1ccccc1 [Chol : D-PLA (1 : 1)]
pH [1]: 9.02 ± 1.7 | T5% (onset temperature at 5% mass loss) [2]: 94.3 °C | Effect on cervical epithelial cell viability [3]: did not significantly reduce cervical epithelial cell viability | Morphological changes of cervical epithelial cells [4]: no morphological changes were observed

C[N+](C)(C)C[C@H](O)CC(=O)[O-] [carnitine, L-Carnitine]
T5% (onset temperature at 5% mass loss) [2]: 189.9 °C

O=C(O)C(O)Cc1ccccc1 [L-PLA, 2-hydroxy-3-phenylpropanoic acid]
pH [1]: 3.2 ± 1.6 | T5% (onset temperature at 5% mass loss) [2]: 156.07 °C
